# Assay outcomes (PubChem BioAssay)
# TRPC4 potent = positive allosteric modulators of TRPC4, primary screen, cell-based, mouse TRPC4beta, HEK293 mu-opioid, Fluo-4 calcium. AID 2227, 2009. B-score at 10 µM. 310,000 compounds, 0.42% hits. DAMGO EC20, Fluo-4 Ca2+ flux; hits give high values. Short transient receptor potential channel 4 (Mus musculus), Q9QUQ5;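 active = B-score of calcium response area above 5 SD of library B-scores, with initial fluorescence ratio within 5 SD of library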;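 also: B-score of integrated fluorescence ratio over time as area under calcium response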
# Target sequence (Q9QUQ5 whole entry, looked up): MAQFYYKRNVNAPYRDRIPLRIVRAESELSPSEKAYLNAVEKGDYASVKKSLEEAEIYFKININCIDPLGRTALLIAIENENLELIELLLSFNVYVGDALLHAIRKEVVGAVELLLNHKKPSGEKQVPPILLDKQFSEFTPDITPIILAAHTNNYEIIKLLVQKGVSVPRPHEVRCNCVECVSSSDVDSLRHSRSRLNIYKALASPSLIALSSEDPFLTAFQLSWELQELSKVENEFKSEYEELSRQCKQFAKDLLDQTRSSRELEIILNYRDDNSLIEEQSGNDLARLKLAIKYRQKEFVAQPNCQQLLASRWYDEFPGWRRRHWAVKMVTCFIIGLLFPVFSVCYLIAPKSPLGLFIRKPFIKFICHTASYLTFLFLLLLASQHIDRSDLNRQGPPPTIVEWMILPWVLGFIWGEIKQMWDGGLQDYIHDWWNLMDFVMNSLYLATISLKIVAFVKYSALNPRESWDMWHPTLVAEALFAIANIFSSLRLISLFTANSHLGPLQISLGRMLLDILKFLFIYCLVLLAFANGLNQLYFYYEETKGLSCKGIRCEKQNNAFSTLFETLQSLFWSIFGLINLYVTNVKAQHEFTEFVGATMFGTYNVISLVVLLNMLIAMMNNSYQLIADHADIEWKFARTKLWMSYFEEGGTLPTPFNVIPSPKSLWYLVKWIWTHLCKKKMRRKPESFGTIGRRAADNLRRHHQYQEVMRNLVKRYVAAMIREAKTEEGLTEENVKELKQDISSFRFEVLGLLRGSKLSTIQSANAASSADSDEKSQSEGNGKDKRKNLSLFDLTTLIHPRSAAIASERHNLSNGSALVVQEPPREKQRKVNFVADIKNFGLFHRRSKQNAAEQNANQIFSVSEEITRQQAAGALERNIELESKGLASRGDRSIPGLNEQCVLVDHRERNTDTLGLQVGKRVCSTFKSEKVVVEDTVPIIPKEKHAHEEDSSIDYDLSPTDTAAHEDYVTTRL
# TRPC6 act = mouse TRPC6 channel activators, primary screen, cell-based, HEK293, membrane potential dye; Short transient receptor potential channel 6 (Mus musculus), Q61143; HEK293-TRPC6 membrane potential dye fluorescence; hits give high values; B-score at 10 µM; 310,000 compounds, 0.13% hits; AID 2550, 2010;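 active = B-score of the integrated fluorescence ratio above library mean plus 3 SD, and starting fluorescence ratio within library mean plus 5 SD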;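 also: higher score means more depolarization so channel activation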
# FID counter = compounds displacing fluorescent DNA intercalator, primary screen, artefact control for HCV NS3 helicase inhibitor project, biochemical, FID fluorescence | DNA fluorescent intercalator displacement | inhibition, % at 7.9 µM | 290,000 compounds, 0.17% hits; in the data active = inhibition above about 37%;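 also: 0% = vehicle and 100% = reference compound; higher means more ethidium bromide displaced from hairpin DNA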
# TRPC4 inh = inhibitors of mouse TRPC4 channel, primary screen, Fluo4 calcium, HEK293 TRPC4beta/mu-opioid cells; DAMGO-evoked Fluo4 calcium flux; hits give low values; B-score at 10 µM; 300,000 compounds, 0.39% hits; AID 2247, 2010;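 active = B-score over 3 SD under the library average, no early fluorescence shift, positive overall ratio signal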
#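 System: stable TRPC4beta/mu-opioid receptor HEK293 cells; Dosing: single-point compound dosing; Measured by: Fluo4 Ca2+ flux fluorescence; Read-out basis: per-well B score of integrated baseline-normalized Fluo4 ratio.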
# TRPC6 inhibitor = mouse TRPC6 channel inhibitors, primary screen, cell-based, HEK293, membrane potential dye; 310,000 compounds, 1.1% hits; AID 2553, 2010; B-score at 10 µM; ACh-evoked depolarization; hits give low values;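 active = B-score under library mean minus 3 SD, initial fluorescence not abnormally high, positive integrated signal ratio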;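 also: B-score derived from integrated fluorescence ratio over the kinetic read; more negative B-score means stronger inhibition of depolarization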
# TRPC4 act = activators of mouse TRPC4 channel, primary screen, Fluo4 calcium, HEK293 TRPC4beta/mu-opioid cells. AID 2237, 2010. 310,000 compounds, 0.49% hits. Fluo4 calcium fluorescence; hits give high values. B-score at 10 µM;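 active = B-score above 5 SD of library B-scores, and initial fluorescence ratio not above library mean plus 5 SD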;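 also: positive B-score marks a calcium rise read as TRPC4 activation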
#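 Assay system – TRPC4beta and mu-opioid receptor HEK293 stable cells · Measured by – Fluo4 fluorescence, kinetic · Schedule – dye loading 45 min room temperature, 110 s kinetic read · Read-out – B-scored integrated calcium fluorescence ratio · Controls – buffer and maximal DAMGO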
# TRPC4 sel inh 2 = mouse TRPC4 off-target activity of TRPC6 inhibitors, second screen | shares compounds with TRPC6 inhibitor | HEK293 TRPC4/MOR, membrane potential dye fluorescence; channel activated by saturating DAMGO dose | inhibition, % at 10 µM | 920 compounds, 42% hits;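 active = compounds whose fluorescence signal differed from control wells by over 3 SD, either direction, in both duplicate plates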
# TRPC4 spec = mouse TRPC4 modulation by TRPC6 hits, confirmation, selectivity assay for TRPC6 inhibitor project, cell-based, HEK293 TRPC4/mu-opioid, membrane potential dye; shares compounds with TRPC6 inhibitor; membrane potential fluorescence; activity change, negative = inhibition, % at 10 µM; 920 compounds, 61% hits; AID 2777, 2010;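 active = rise or fall in signal beyond 3 SD of buffer-only wells in both replicate plates, either sign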;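 also: integrated kinetic ratio of fluorescence range over baseline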
# HEK293 MPD ctr 2-1 = nonspecific membrane potential effects, parental HEK293, confirmation, counter-screen for TRPC6 inhibitor project, cell-based, second counter screen; shares compounds with TRPC6 inhibitor; parental HEK293 membrane potential dye fluorescence; maximal acetylcholine challenge after compound addition; signal change vs control, % at 10 µM; 920 compounds, 31% hits; AID 2779, 2010;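 active = membrane potential signal moving either way by over 3 SD of the maximum-effect control, in both duplicate plates, meaning non-specific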
# HEK293 MPD ctr-1 = membrane potential modulation in parental HEK293, confirmation, counter-screen for TRPC6 inhibitor project, cell-based; shares compounds with TRPC6 inhibitor; parental HEK293 membrane potential dye fluorescence; membrane potential signal change, % at 10 µM; 920 compounds, 60% hits;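 active = membrane potential signal shifting up or down by more than 3 SD of buffer-only wells, on both duplicate plates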
# HEK293 MPD ctr-2 = parental HEK293 membrane potential modulation, confirmation, counter-screen for TRPC6 modulator project, cell-based. shares compounds with TRPC6 inhibitor. membrane potential dye fluorescence. membrane potential signal change, % at 10 µM. 2,400 compounds, 51% hits;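 active = membrane potential signal moves up or down beyond 5 SD from buffer-only wells, on both duplicate plates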
# HEK293 MPD ctr 2-2 = parental HEK293 nonspecific activity of TRPC6 modulators, second screen; shares compounds with TRPC6 inhibitor; membrane potential dye fluorescence; after compound, maximal acetylcholine stimulation; inhibition, % at 10 µM; 2,400 compounds, 14% hits; AID 488926;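 active = membrane potential signal drops by more than 5 SD from the mean control signal, in both duplicate plates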;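 also: plate controls were acetylcholine ECmax control wells for no effect and buffer only wells for full effect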
# TRPC4 ctr mod = TRPC4 modulation by TRPC6 hit compounds, confirmation, selectivity assay for TRPC6 modulator project, cell-based, HEK293 TRPC4/mu-opioid, membrane potential dye, mouse | membrane potential fluorescence | 2,400 compounds, 69% hits | shares compounds with TRPC6 inhibitor | percent change from control (negative = decrease, positive = increase), % at 10 µM;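 active = membrane potential signal moved up or down beyond 5 SD of buffer control wells, in both duplicate plates, actives on both sides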;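 also: plate controls were assay buffer wells for no effect and DAMGO maximal-effect wells for full effect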
# TRPC4 ctr inh 2 = second selectivity test of TRPC6 modulators against mouse TRPC4; shares compounds with TRPC6 inhibitor; HEK293 TRPC4/mu-opioid, membrane potential dye fluorescence; stimulated with maximal-effect DAMGO; inhibition, % at 10 µM; 2,400 compounds, 55% hits; AID 488928;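 active = drop in membrane potential signal beyond 5 SD of the control wells in both duplicate plates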;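 also: TRPC4 counter screen for TRPC6 hits run under conditions tuned for TRPC6 not TRPC4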
# TRPC6 inh conf = mouse TRPC6 channel inhibitors, confirmation, HEK293 cells, membrane potential dye, duplicate | shares compounds with TRPC6 inhibitor | ACh-evoked depolarization | inhibition, % at 10 µM | 3,300 compounds, 43% hits | AID 488960, 2010;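 active = fluorescence ratio falls more than 5 SD below the full-stimulation control mean, in both duplicate runs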;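 also: integrated fluorescence ratio of peak minus minimum over baseline after agonist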
# TRPC6 act confirm = mouse TRPC6 channel activators, confirmation, HEK293 cells, membrane potential dye, duplicate. activation, % at 10 µM. HEK293-TRPC6 membrane potential dye fluorescence, FDSS. shares compounds with TRPC6 inhibitor. 2,800 compounds, 11% hits;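 active = ratio signal rise beyond 5 SD above unstimulated control wells' mean, seen in both duplicate runs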;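 also: plate controls were buffer EC0 wells for no effect and acetylcholine ECmax response for full effect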
# * = called active by the depositor; i = inactive; · = no result given. Hits are enriched below; roughly 2.3% of the tested compounds scored in any of these assays.
SMILES,TRPC4 potent,TRPC6 act,FID counter,TRPC4 inh,TRPC6 inhibitor,TRPC4 act,HEK293 MPD ctr-2,HEK293 MPD ctr 2-2,TRPC4 ctr mod,TRPC4 ctr inh 2,TRPC6 inh conf,TRPC6 act confirm,others
CCCCCn1c2c(c(=N)c3ccccc31)CCC2,i,i,4,-8*,-8.1*,i,·,·,·,·,71%*,i,TRPC4 sel inh 2=56%*;TRPC4 spec=-26%*;HEK293 MPD ctr 2-1=20%*;HEK293 MPD ctr-1=-388%*
Cc1ccc(NC(=O)c2cc([N+](=O)[O-])ccc2NCc2cccnc2)cc1,i,i,-8,i,-6.7*,i,·,·,·,·,i,i,TRPC4 sel inh 2=i;TRPC4 spec=i;HEK293 MPD ctr 2-1=i;HEK293 MPD ctr-1=-145%*
CCN1CCN(C(=O)c2ccc(C)c(S(=O)(=O)Nc3cccc(C)c3)c2)CC1,i,i,-1,i,-5.8*,i,i,i,i,i,i,i,
Cc1ccc(C)c(N2CCN(CCCNC(=O)Cn3cc4c(n3)CCC(C)C4)CC2)c1 (configuration not stated),i,14*,13,i,i,i,94%*,i,16%*,62%*,i,i,
CCCCN1C[C@H](Cc2ccccc2)[C@@H](CC(=O)Nc2ccccc2)C1=O,i,i,-46,i,i,i,·,·,·,·,·,·,
CCOC(=O)C1(Cc2cccc(OC)c2)CCN(Cc2ccccc2)CC1,i,i,12,i,i,i,·,·,·,·,·,·,
O=C(c1cccc(Cl)c1)N1CCC(=O)N(C(COCc2cccc(Cl)c2)Cc2ccccc2)CC1 (configuration not stated),i,i,-34,i,i,i,·,·,·,·,·,·,
Cc1cc(NCCNC2=CC(=O)CCC2)nc2ccccc12,i,i,3,i,-5.5*,i,-168%*,i,-27%*,31%*,i,i,
c1cc2c3c(cccc3c1)C(N1CCCCC1)=N2,i,i,11,i,-11*,i,-195%*,78%*,-52%*,93%*,76%*,i,
CS(=O)(=O)N1CCN(C(=O)C2c3ccccc3Oc3ccccc32)CC1,i,i,-5,i,-5.7*,i,i,i,18%*,i,42%*,·,
OCC[C@@H]1C[C@@H](O)[C@H](O)[C@@]2(CCCc3ccccc3O2)O1,i,i,-6,i,i,i,·,·,·,·,·,·,
COc1ccccc1/C=C1\SC(=S)N(CCC(=O)N2CCN(C)CC2)C1=O,i,i,6,i,-5.3*,i,i,i,i,44%*,i,i,
CCOc1cc(/C=C/C(=O)c2ccc(OC)c(CN3CCOCC3)c2)cc(Br)c1O,i,20*,5,i,i,i,184%*,i,26%*,i,i,42%*,
OCCNCCCOc1ccc(Cl)cc1Br,i,i,5,i,i,i,·,·,·,·,·,·,
O=C(O)c1cc(N2C(=O)CCC2=O)ccc1Cl,i,i,-1,i,i,i,·,·,·,·,·,·,
Cc1cc(=O)c(C(=O)O)nn1-c1ccccc1F,i,i,3,i,i,i,·,·,·,·,·,·,
O=[N+]([O-])c1cc(Br)c(Nc2ccccc2)c([N+](=O)[O-])c1,i,i,5,i,i,i,·,·,·,·,·,·,
CN1CCN(CCCn2cnc3c(=O)oc4ccccc4c32)CC1,i,i,3,i,-5.1*,i,-269%*,i,-48%*,i,i,i,
COc1cccc(-c2nc(CS(=O)(=O)CC(=O)Nc3cc(OC)ccc3OC)c(C)o2)c1,i,i,-35,i,i,i,·,·,·,·,·,·,
Cc1ccc(CN2CCC(NC(=O)c3ccccc3)CC2)cc1,i,i,-3,i,i,i,·,·,·,·,·,·,
O=C1NC(Cc2c[nH]c3ccccc23)C(=O)N1Cc1ccc(CN2C(=O)NC(Cc3c[nH]c4ccccc34)C2=O)cc1 (configuration not stated),i,i,-15,i,-5.3*,i,i,i,i,i,i,i,
